In ChEMBL document CHEMBL4152184, “NB 06: From a simple lysosomotropic aSMase inhibitor to tools for elucidating the role of lysosomes in signaling apoptosis and LPS-induced inflammation” (Eur J Med Chem, 2018):
Calls of active or inactive are those of the source. The rule behind the calls is not given here.

Tests used:
[1] = system: MONO-MAC-6; assay: Downregulation of CCL4 mRNA expression level in human MONO-MAC-6 cells at 5 uM incubated for 30 mins measured after 4 hrs by oligonucleotide array hybridization assay relative to control; format: functional
Outline: (§1)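 Total RNA was isolated, transcribed and labeled with DY-647 dye, then co-hybridized with DY-548-labeled cDNA from untreated cells on an inflammation oligonucleotide chip (780 gene probes). Differential expression >1.5 was taken as significant.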

[2] = system: MONO-MAC-6; assay: Upregulation of CCL20 mRNA expression level in LPS-stimulated human MONO-MAC-6 cells at 5 uM preincubated for 30 mins followed by LPS stimulation measured after 2 hrs by oligonucleotide array hybridization assay (reference value: 2.87); format: functional
[3] = system: MONO-MAC-6; assay: Upregulation of HSPA1A mRNA expression level in LPS-stimulated human MONO-MAC-6 cells preincubated for 30 mins followed by LPS stimulation measured after 4 hrs by qRT-PCR analysis relative to control; format: functional
[4] = system: MONO-MAC-6; assay: Upregulation of PTGS2 mRNA expression level in LPS-stimulated human MONO-MAC-6 cells at 5 uM preincubated for 30 mins followed by LPS stimulation measured after 2 hrs by oligonucleotide array hybridization assay (reference value: 1.97); format: functional
[5] = system: MONO-MAC-6; assay: Downregulation of CXCL2 mRNA expression level in LPS-stimulated human MONO-MAC-6 cells at 5 uM preincubated for 30 mins followed by LPS stimulation measured after 6 hrs by qRT-PCR method (reference value: 5.22); format: functional
[6] = system: MONO-MAC-6; assay: Upregulation of IL23A mRNA expression level in LPS-stimulated human MONO-MAC-6 cells at 5 uM preincubated for 30 mins followed by LPS stimulation measured after 1 hr by qRT-PCR method (reference value: 1.10); format: functional
[7] = system: MONO-MAC-6; assay: Downregulation of CXCL2 mRNA expression level in human MONO-MAC-6 cells at 5 uM incubated for 30 mins measured after 6 hrs by qRT-PCR method relative to control; format: functional
[8] = system: MONO-MAC-6; assay: Upregulation of CXCL3 mRNA expression level in LPS-stimulated human MONO-MAC-6 cells at 5 uM preincubated for 30 mins followed by LPS stimulation measured after 4 hrs by oligonucleotide array hybridization assay (reference value: 13.52); format: functional
[9] = biological target: T1, Acid ceramidase (Homo sapiens) (UniProt Q13510); assay: Inhibition of TNFalpha-stimulated acid ceramidase in human PBMC assessed as ratio of C24:1-ceramide/lipid phosphate level at 10 uM preincubated for 30 mins followed by TNFalpha stimulation measured after 4 hrs by HPLC method (reference value: 3.05); format: cell-based
T1 sequence (whole entry): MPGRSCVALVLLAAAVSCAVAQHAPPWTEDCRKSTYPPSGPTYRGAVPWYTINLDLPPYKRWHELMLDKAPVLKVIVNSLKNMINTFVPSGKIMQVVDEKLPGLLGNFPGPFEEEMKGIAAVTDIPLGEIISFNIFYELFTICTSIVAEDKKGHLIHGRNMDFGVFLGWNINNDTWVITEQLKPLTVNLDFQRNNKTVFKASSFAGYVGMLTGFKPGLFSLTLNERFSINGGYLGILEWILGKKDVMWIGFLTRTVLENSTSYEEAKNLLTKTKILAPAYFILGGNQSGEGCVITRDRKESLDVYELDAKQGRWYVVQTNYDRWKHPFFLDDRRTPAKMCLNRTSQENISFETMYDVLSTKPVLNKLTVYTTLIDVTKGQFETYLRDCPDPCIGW
Outline: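 Human macrophages from primary culture were preincubated 30 min with 10 µM compound. They were then stimulated 4 h with mmLDL (54 µg/mL), TNFalpha (3 ng/mL) or exogenous C6-ceramide (10 µM), or left unstimulated. Individual ceramide species (C16 and C24:1) were quantified in the cell lipid extracts.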

[10] = system: MONO-MAC-6; assay: Downregulation of CCL20 mRNA expression level in human MONO-MAC-6 cells at 5 uM incubated for 30 mins measured after 4 hrs by oligonucleotide array hybridization assay relative to control; format: functional; outline: as §1
[11] = biological target: T2, Sphingomyelin phosphodiesterase (Homo sapiens) (UniProt P17405); assay: Inhibition of mmLDL-stimulated acid sphingomyelinase in human PBMC lysates at 2 to 50 uM preincubated for 30 mins followed by mmLDL stimulation measured after 4 hrs by YO-PRO-1/Hoechst 33342 staining based assay
T2 sequence (whole entry): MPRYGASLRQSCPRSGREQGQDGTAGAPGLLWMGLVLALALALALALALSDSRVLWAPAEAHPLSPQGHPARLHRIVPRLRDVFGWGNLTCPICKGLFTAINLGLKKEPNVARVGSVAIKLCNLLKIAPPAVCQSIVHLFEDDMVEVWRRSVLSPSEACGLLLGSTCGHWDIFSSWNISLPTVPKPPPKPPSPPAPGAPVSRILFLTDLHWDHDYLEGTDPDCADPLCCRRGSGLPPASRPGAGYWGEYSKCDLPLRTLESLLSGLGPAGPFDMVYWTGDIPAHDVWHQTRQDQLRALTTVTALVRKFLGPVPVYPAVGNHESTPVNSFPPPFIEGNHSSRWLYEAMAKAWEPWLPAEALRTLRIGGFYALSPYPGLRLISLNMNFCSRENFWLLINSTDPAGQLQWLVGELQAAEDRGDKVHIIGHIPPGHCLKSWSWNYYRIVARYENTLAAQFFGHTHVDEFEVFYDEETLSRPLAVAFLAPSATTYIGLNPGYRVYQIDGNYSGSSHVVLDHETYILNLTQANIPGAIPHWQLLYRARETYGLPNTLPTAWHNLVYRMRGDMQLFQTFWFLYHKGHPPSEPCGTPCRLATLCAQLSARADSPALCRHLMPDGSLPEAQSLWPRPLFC

[12] = system: MONO-MAC-6; assay: Upregulation of IL-6 mRNA expression level in LPS-stimulated human MONO-MAC-6 cells at 5 uM preincubated for 30 mins followed by LPS stimulation measured after 4 hrs by qRT-PCR method (reference value: 76.46); format: functional
[13] = system: MONO-MAC-6; assay: Downregulation of CXCL2 mRNA expression level in human MONO-MAC-6 cells at 5 uM incubated for 30 mins measured after 4 hrs by oligonucleotide array hybridization assay relative to control; format: functional; outline: as §1
[14] = system: MONO-MAC-6; assay: Upregulation of CXCL10 mRNA expression level in LPS-stimulated human MONO-MAC-6 cells at 5 uM preincubated for 30 mins followed by LPS stimulation measured after 6 hrs by oligonucleotide array hybridization assay (reference value: 1.57); format: functional
[15] = system: MONO-MAC-6; assay: Upregulation of PTGS2 mRNA expression level in LPS-stimulated human MONO-MAC-6 cells at 5 uM preincubated for 30 mins followed by LPS stimulation measured after 4 hrs by oligonucleotide array hybridization assay (reference value: 5.29); format: functional
[16] = system: MONO-MAC-6; assay: Downregulation of CXCL3 mRNA expression level in LPS-stimulated human MONO-MAC-6 cells at 5 uM preincubated for 30 mins followed by LPS stimulation measured after 1 hr by oligonucleotide array hybridization assay (reference value: 1.18); format: functional; outline: as §1
[17] = biological target: T2, Sphingomyelin phosphodiesterase (Homo sapiens); assay: Inhibition of mmLDL-stimulated acid sphingomyelinase in human PBMC lysates up to 10 uM preincubated for 30 mins followed by mmLDL stimulation measured after 4 hrs by YO-PRO-1/Hoechst 33342 staining based assay

For `COc1ccc(CCN(C)CCCn2c3ccccc3c3ccccc32)cc1`, the “fold change (FC)” value [1] was 1.55, the “fold change (FC)” value [2] was 2.7 and the “fold change (FC)” value [3] was 2.67. For the same molecule, the “fold change (FC)” value [4] was 3.66, the “fold change (FC)” value [5] was 1.01 and the “fold change (FC)” value [6] was 1.03. For the same molecule, the “fold change (FC)” value [7] was 4.71, the “fold change (FC)” value [8] was 8.83 and the Ratio [9] was 1.28. For the same molecule, the “fold change (FC)” value [10] was 1.4, the inhibition [11] was “Active” and the “fold change (FC)” value [12] was 29.11. For the same molecule, the “fold change (FC)” value [13] was 2.28, the “fold change (FC)” value [14] was 1.12 and the “fold change (FC)” value [15] was 4.07. The “fold change (FC)” value [16] was 1.24 and the inhibition [17] was “inactive”.
